Experiment [1] deals with Plasmodium yoelii. Nature of the experiment: Antimalarial activity against liver stages of Plasmodium yoelii expressing GFP infected in human HepG2:CD81 cells after 43 hrs by immunofluorescence analysis. In kind it is functional, organism-based. A digest of the protocol:
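P. yoelii sporozoite-infected subconfluent HepG2:CD81 cells were kept at 37 °C in 5% CO2 and exposed to compound at up to 25 μg/ml in complete medium. After 43 h they were formalin-fixed and stained with anti-Plasmodium HSP70 mouse mAb plus rabbit anti-UIS4 or anti-FabI. About 20–25 parasites per treatment were sized at 20X against DMSO controls. The normalized reduction was used for IC50 estimation.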

In experiment [2] the target is T1, 3-oxoacyl-acyl-carrier protein reductase (Plasmodium falciparum, UniProt Q965D6).
T1 sequence (Q965D6 whole entry): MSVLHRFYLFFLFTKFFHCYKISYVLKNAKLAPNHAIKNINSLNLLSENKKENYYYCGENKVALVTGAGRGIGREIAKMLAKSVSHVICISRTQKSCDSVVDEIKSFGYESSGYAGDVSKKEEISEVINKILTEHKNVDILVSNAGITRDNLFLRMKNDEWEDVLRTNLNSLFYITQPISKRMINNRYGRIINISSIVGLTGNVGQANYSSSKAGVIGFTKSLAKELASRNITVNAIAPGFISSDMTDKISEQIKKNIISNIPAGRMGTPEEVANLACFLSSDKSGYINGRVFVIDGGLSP
Briefly: Inhibition of Plasmodium falciparum FabG by spectrophotometric analysis. A digest of the protocol: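 Recombinant PfFabG assayed in 20 mM HEPES pH 7.4, 150 mM NaCl, with NADPH cofactor and acetoacetyl-CoA substrate; DMSO at most 1% final. IC50 came from plotted dose-response curves.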

The target of experiment [3] is T2, Enoyl-acyl-carrier protein reductase (Plasmodium falciparum, UniProt Q965D5).
T2 sequence (Q965D5 whole entry): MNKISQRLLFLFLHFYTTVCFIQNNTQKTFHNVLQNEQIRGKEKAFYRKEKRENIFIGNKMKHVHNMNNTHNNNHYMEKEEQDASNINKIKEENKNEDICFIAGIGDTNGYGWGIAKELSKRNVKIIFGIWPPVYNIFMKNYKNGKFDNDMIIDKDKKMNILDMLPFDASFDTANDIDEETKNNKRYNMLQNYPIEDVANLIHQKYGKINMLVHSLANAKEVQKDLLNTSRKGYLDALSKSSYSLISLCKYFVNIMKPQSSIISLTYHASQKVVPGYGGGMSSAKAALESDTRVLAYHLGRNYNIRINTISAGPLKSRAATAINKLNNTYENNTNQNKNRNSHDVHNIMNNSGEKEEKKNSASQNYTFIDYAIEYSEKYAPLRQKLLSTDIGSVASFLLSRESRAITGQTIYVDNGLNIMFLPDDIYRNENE
Nature of the experiment: Inhibition of Plasmodium falciparum FabI by spectrophotometric analysis.

The subject of the next experiment is Leishmania donovani. Nature of the experiment: Leishmanicidal activity against axenic amastigotes of Leishmania donovani MHOM/ET/67/L82 after 72 hrs. In kind it is functional, organism-based. Particulars: MHOM/ET/67/L82, 72 h.
A further experiment has as its system Trypanosoma cruzi. Nature of the experiment: Trypanocidal activity against intracellular amastigotes of Trypanosoma cruzi Tulahuen C2C4 expressing LacZ gene infected in rat L6 cells after 96 hrs. In kind it is functional, organism-based. Conditions: Tulahuen C2C4, L6, 96 h.
Another experiment concerns L6. Briefly: Cytotoxicity against rat L6 cells after 72 hrs by microplate fluorometric analysis. In kind it is cell-based. Particulars: L6, 72 h.
Experiment [4] concerns Plasmodium yoelii. Nature of the experiment: Antimalarial activity against liver stages of Plasmodium yoelii expressing GFP infected in human HepG2:CD81 cells after 43 hrs by flow cytometry. In kind it is functional, organism-based. A digest of the protocol: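 HepG2:CD81 cells seeded on attachment matrix in DMEM/F12 with FBS, infected next day with 50,000 PyGFP sporozoites dissected from mosquitoes 14 days post blood meal. Compound added 2 h later from 10 mM DMSO stocks, tested at 10 to 100 μM, medium changed at 24 h, grown a further 43 h at 37 °C. GFP-positive cells counted by flow cytometry with 7-AAD; atovaquone as positive control.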

Another experiment has as its target T3, Fatty acid synthase (Plasmodium falciparum, UniProt Q965D7).
T3 sequence (Q965D7 whole entry): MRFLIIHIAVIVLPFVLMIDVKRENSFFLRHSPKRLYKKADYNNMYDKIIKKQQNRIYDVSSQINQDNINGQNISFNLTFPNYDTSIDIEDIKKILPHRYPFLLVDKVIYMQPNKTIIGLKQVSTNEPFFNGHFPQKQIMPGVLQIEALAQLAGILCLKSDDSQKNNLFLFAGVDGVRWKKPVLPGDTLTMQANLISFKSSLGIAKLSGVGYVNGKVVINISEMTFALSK
Briefly: Inhibition of Plasmodium falciparum FabZ by spectrophotometric analysis. In a few lines: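 Recombinant PfFabZ (0.5 μg) with 25 μM crotonoyl-CoA in 20 mM HEPES pH 7.4, 150 mM NaCl; DMSO at most 1% final. Read at 263 nm for 2 min, with epigallocatechin gallate as reference. IC50 came from plotted dose-response curves.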

Experiment [5] relates to Plasmodium falciparum. Briefly: Antimalarial activity against erythrocytic stages of chloroquine and pyrimethamine-resistant Plasmodium falciparum K1 assessed as [3H]hypoxanthine incorporation after 48 hrs by liquid scintillation counting. In kind it is functional, organism-based. A digest of the protocol: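 K1 parasites in RPMI 1640 with 5% Albumax, no hypoxanthine, given serial dilutions; 48 h at 37 °C under reduced oxygen, then 0.5 μCi [3H]-hypoxanthine added for a further 24 h. Harvested on glass-fibre filters and counted. Counts per well expressed as percentage of untreated controls; IC50 read from plotted dose-response curves. Chloroquine as standard.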

The subject of experiment [6] is Trypanosoma brucei rhodesiense. Briefly: Trypanocidal activity against bloodstream form of Trypanosoma brucei rhodesiense STIB 900 after 72 hrs. In kind it is functional, organism-based. Particulars: STIB 900, 72 h.
The subject of experiment [7] is Plasmodium falciparum. Briefly: Selectivity ratio of IC50 for Plasmodium falciparum FabG to IC50 for Plasmodium falciparum FabI.
The test system of experiment [8] is Plasmodium falciparum. Briefly: Selectivity ratio of IC50 for Plasmodium falciparum FabG to IC50 for Plasmodium falciparum FabZ.

The term IC50 denotes the point on the concentration scale where inhibition reaches its midpoint.

Converted amounts (≈) assume the structure as drawn.

As to `CCCCCCCCCCCCCCCC(=O)O` [PALMITIC ACID], the half-maximal inhibitory concentration (IC50) with Plasmodium yoelii [1] is more than 25 µg/mL; in experiment [2], more than 390 µM; in experiment [3] it was more than 390 µM; in the experiment with Leishmania donovani it was 14.5 µg/mL (≈ 56.5 µM); with Trypanosoma cruzi it was more than 30 µg/mL; in the experiment on L6, 52.7 µg/mL (≈ 206 µM). Further, the IC50 in the experiment with Plasmodium yoelii [4] was more than 25 µg/mL; on Fatty acid synthase, more than 390 µM; in the experiment on Plasmodium falciparum [5], 3.8 µg/mL (≈ 14.8 µM); in experiment [6], 30.4 µg/mL (≈ 119 µM).

Regarding `O=C1C(O)=C([C@H]2CC[C@H](c3ccc(Cl)cc3)CC2)C(=O)c2ccccc21` [ATOVAQUONE], the IC50 stood at 0.00037 µg/mL (≈ 0.00101 µM) in the experiment on Plasmodium yoelii [1] and 0.0025 µg/mL (≈ 0.00681 µM) in the experiment with Plasmodium yoelii [4].

Consider `O=C(Cn1ccnc1[N+](=O)[O-])NCc1ccccc1` [BENZNIDAZOLE], for which, in the experiment on Trypanosoma cruzi, the IC50 turned out to be 0.489 µg/mL (≈ 1.88 µM).

On to `CCCCCCCCCC#CCCCCC(=O)O`, for which the IC50 was more than 25 µg/mL in the experiment with Plasmodium yoelii [1]; more than 396 µM in [2]; 14.3 µM in [3]; 9.8 µg/mL (≈ 38.8 µM) in the experiment with Leishmania donovani; more than 30 µg/mL in the experiment on Trypanosoma cruzi; 30.3 µg/mL (≈ 120 µM) in the experiment on L6. In addition, the IC50 was more than 25 µg/mL in the experiment on Plasmodium yoelii [4], 47.5 µM on Fatty acid synthase, 22.5 µg/mL (≈ 89.1 µM) in the experiment on Plasmodium falciparum [5] and 31.7 µg/mL (≈ 126 µM) in experiment [6]. Further, the Ratio IC50 with Plasmodium falciparum [7] stood at 10; with Plasmodium falciparum [8], 50.

Take `COc1cc([C@@H]2c3cc4c(cc3[C@H](O)[C@H]3COC(=O)[C@H]23)OCO4)cc(OC)c1OC` [PODOFILOX]: in the experiment on L6, half-maximal inhibition (IC50) required 0.004 µg/mL (≈ 0.00965 µM).

Regarding `CCCCCCC#CCCCCCCCC(=O)O`, the IC50 was more than 25 µg/mL in the experiment on Plasmodium yoelii [1]; more than 396 µM in [2]; 11.1 µM in experiment [3]; 4.1 µg/mL (≈ 16.2 µM) in the experiment with Leishmania donovani; more than 30 µg/mL with Trypanosoma cruzi; 80.8 µg/mL (≈ 320 µM) in the experiment on L6. Further, the 50% inhibitory concentration (IC50) in the experiment on Plasmodium yoelii [4] is more than 25 µg/mL; on Fatty acid synthase it was 49.5 µM; in experiment [6] it was 3.7 µg/mL (≈ 14.7 µM). Moreover, the Ratio IC50 stood at 10 in the experiment on Plasmodium falciparum [7] and 50 in the experiment on Plasmodium falciparum [8].

For the compound `CCCCCCCCCCC#CCCCC(=O)O`, the half-maximal inhibitory concentration (IC50) with Plasmodium yoelii [1] is more than 25 µg/mL; in experiment [2], more than 396 µM; in experiment [3], 12.3 µM; in the experiment on Leishmania donovani, 13.4 µg/mL (≈ 53.1 µM); with Trypanosoma cruzi, more than 30 µg/mL; in the experiment with L6, more than 90 µg/mL. In addition, the IC50 in the experiment on Plasmodium yoelii [4] was more than 25 µg/mL; on Fatty acid synthase, 55.5 µM; in the experiment on Plasmodium falciparum [5], 6.6 µg/mL (≈ 26.1 µM); in experiment [6] it was 25.5 µg/mL (≈ 101 µM). Besides, the Ratio IC50 is 10 with Plasmodium falciparum [7] and 50 with Plasmodium falciparum [8].

Compound `O=C(O[C@@H]1Cc2c(O)cc(O)cc2O[C@@H]1c1cc(O)c(O)c(O)c1)c1cc(O)c(O)c(O)c1` [EPIGALOCATECHIN GALLATE] gave an IC50 against Fatty acid synthase of 0.0654 µM.

Compound `CCCCCCCCCCCCCCCCOP(=O)([O-])OCC[N+](C)(C)C` [MILTEFOSINE] displayed an IC50 in the experiment on Leishmania donovani of 0.26 µg/mL (≈ 0.638 µM).

The values above are taken from ChEMBL document CHEMBL1268887, “2-Hexadecynoic acid inhibits plasmodial FAS-II enzymes and arrests erythrocytic and liver stage Plasmodium infections” (Bioorg Med Chem, 2010).
